Calls of active or inactive are those of the source. No cut-off for these calls is given here.
Experiments:
[1] = test system: Human immunodeficiency virus 1; assay: Antiviral activity against wild type HIV1 3B infected in human MT4 cells assessed as protection against virus induced cytopathogenicity after 4 days by MTT assay; type: functional, organism-based; settings: Human immunodeficiency virus 1, 3B, MT4, 96 h
In short: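 MT-4 cells (1×10^4/well) in RPMI with serial compound dilutions were infected with HIV-1 (100 CCID50; m.o.i. 0.01). After 4 days, viability was measured by MTT. EC50 is the concentration giving 50% protection from virus-induced cytopathogenicity. Compounds were prepared as 100 mM DMSO stocks diluted in medium.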

Yellow fever virus = assay: Antiviral activity against Yellow fever virus infected in BHK-21 cells assessed as protection against virus induced cytopathogenicity after 3 to 4 days by MTT assay; type: functional, organism-based
In short: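 BHK cells were seeded at 5 × 10^4 per well and grown overnight to monolayers, then infected at m.o.i. 0.01 in serum-free medium. One hour later, MEM Earle's with 1% FCS (final) and serial compound dilutions were added. After 3–4 days at 37 °C, viability was read by MTT. EC50 is the concentration giving 50% protection from virus-induced cytopathogenicity.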

[2] = test system: Bovine viral diarrhea virus 1; assay: Antiviral activity against Bovine viral diarrhea virus infected in MDBK cells assessed as protection against virus induced cytopathogenicity after 3 to 4 days by MTT assay; type: functional, organism-based
In short: (§1)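 Monolayers were grown overnight at 37 °C, 5% CO2: MDBK at 3×10^4 cells/well, BHK at 5×10^4 cells/well. Cells infected at m.o.i. 0.01. After 1 h, serial compound dilutions added in MEM with 1% FCS. Viability read by MTT after 3–4 days at 37 °C. EC50 is the concentration giving 50% protection from cytopathogenicity.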

Coxsackievirus B2 = assay: Antiviral activity against Coxsackie virus B2 infected in african green monkey Vero76 cells after 3 days by plaque reduction assay; type: functional, organism-based; settings: Vero 76
In short: (§2)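 Vero 76 monolayers (2×10^5 cells/well, overnight) infected to give 50–100 PFU/well. Unadsorbed virus removed, then DMEM with 1% FCS, 0.75% methylcellulose and serial compound dilutions added. Incubated at 37 °C for 3 days (CVB-2, HSV-1) or 5 days (RSV). Fixed and stained with 50% ethanol/0.8% crystal violet in PBS; plaques counted.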

Poliovirus 1 = assay: Antiviral activity against Poliovirus type 1 Sabin infected in african green monkey Vero76 cells after 2 days by plaque reduction assay; type: functional, cell-based; settings: Vero 76
[3] = test system: Respiratory syncytial virus; assay: Antiviral activity against Respiratory syncytial virus infected in african green monkey Vero76 cells after 5 days by plaque reduction assay; type: functional, organism-based; settings: Vero 76; in short: as §2
[4] = test system: Vesicular stomatitis virus; assay: Antiviral activity against Vesicular stomatitis virus infected in african green monkey Vero76 cells after 2 days by plaque reduction assay; type: functional, organism-based; settings: Vero 76
[5] = test system: Mammalian orthoreovirus 1; assay: Antiviral activity against Reo virus type-1 infected in BHK-21 cells assessed as protection against virus induced cytopathogenicity after 3 to 4 days by MTT assay; type: functional, organism-based; in short: as §1
Human alphaherpesvirus 1 = assay: Antiviral activity against HSV1 infected in african green monkey Vero76 cells after 3 days by plaque reduction assay; type: functional, organism-based; settings: Vero 76; in short: as §2
Vaccinia virus = assay: Antiviral activity against Vaccinia virus infected in african green monkey Vero76 cells after 3 days by plaque reduction assay; type: functional, organism-based; settings: Orthopoxvirus vaccinia; Vero 76
[6] = Cytotoxicity against human MT4 cells assessed as reduction of cell viability after 96 hrs by MTT assay; type: cell-based
In short: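 Exponentially growing, mock-infected MT-4 cells were seeded at 1×10^5 cells mL-1 in RPMI-1640 with 10% FCS and penicillin/streptomycin, with serial compound dilutions. Incubated 96 h at 37 °C, 5% CO2, then viability read by MTT. CC50 is the concentration reducing viability by 50%.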

Row | Structure (SMILES) | EC50 [1] [µM] | Activity (Yellow fever virus) | Activity [2] | Activity (Coxsackievirus B2) | Activity (Poliovirus 1) | Activity [3] | Activity [4] | Activity [5] | Activity (Human alphaherpesvirus 1) | Activity (Vaccinia virus) | CC50 at 96 h [6] [µM] | EC50 ([2]; Bovine viral diarrhea virus isolates and strains) [µM] | EC50 (Yellow fever virus) [µM]
1 | CC1=CC2C(C(C)C)CC1C1C(=O)N(N3CCCCS/C3=N\c3ccc(F)cc3)C(=O)C21 (stereo unspecified) | > 49 | inactive | inactive | inactive | inactive | inactive | inactive | inactive | inactive | inactive | 49 |  | 
2 | Cc1ccc(/N=C2\SCCCCN2N2C(=O)C3C(C2=O)C2(C(C)C)C=CC3(C)CC2)cc1 (stereo unspecified) |  | inactive | inactive | inactive | inactive | inactive | inactive | inactive | inactive | inactive |  |  | 
3 | CC(C)C12C=CC(C)(CC1)C1C(=O)N(N3CCCCS/C3=N\Cc3ccccc3)C(=O)C12 (stereo unspecified) | > 100 | inactive | inactive | inactive | inactive | inactive | inactive | inactive | inactive | inactive | > 100 |  | 
4 | C=CC/N=C1\SCCCCN1N1C(=O)C2C3CC(C(C)C)C(C=C3C)C2C1=O (stereo unspecified) | > 59 | inactive | inactive | inactive | inactive | inactive | inactive | inactive | inactive | inactive | 59 |  | 
5 | C=CCNC(=S)NN1C(=O)C2C(C1=O)C1(C(C)C)C=CC2(C)CC1 (stereo unspecified) | > 100 |  |  | inactive | inactive | inactive | inactive | inactive | inactive | inactive | > 100 | 52 | 
6 | CC(C)C12C=CC(C)(CC1)C1C(=O)N(NC(=S)Nc3ccc(Cl)c(Cl)c3)C(=O)C12 (stereo unspecified) | > 59 | inactive | inactive | inactive | inactive | inactive | inactive | inactive | inactive | inactive | 59 |  | 
7 | CC1=CC2C(C(C)C)CC1C1C(=O)N(N3CCCCS/C3=N\c3ccc(Cl)cc3)C(=O)C21 (stereo unspecified) | > 30 | inactive | inactive | inactive | inactive | inactive | inactive | inactive | inactive | inactive | 30 |  | 
8 | CC1=CC2C(C(C)C)CC1C1C(=O)N(NC(=S)Nc3ccc(F)cc3)C(=O)C21 (stereo unspecified) | > 69 | inactive | inactive | inactive | inactive | inactive | inactive | inactive | inactive | inactive | 69 |  | 
9 | CC(C)C12C=CC(C)(CC1)C1C(=O)N(NC(=S)NCc3ccccc3)C(=O)C12 (stereo unspecified) | > 58 |  |  | inactive | inactive | inactive | inactive | inactive | inactive | inactive | 58 |  | 41
10 | CC(C)C12C=CC(C)(CC1)C1C(=O)N(NC(=S)Nc3ccc(F)cc3)C(=O)C12 (stereo unspecified) |  | inactive | inactive | inactive | inactive | inactive | inactive | inactive | inactive | inactive |  |  | 
11 | CC1=CC2C(C(C)C)CC1C1C(=O)N(NC(=S)Nc3ccc(I)cc3)C(=O)C21 (stereo unspecified) | > 45 | inactive | inactive | inactive | inactive | inactive | inactive | inactive | inactive | inactive | 45 |  | 
12 | CC1=CC2C(C(C)C)CC1C1C(=O)N(N3CCCCS/C3=N\Cc3ccccc3)C(=O)C21 (stereo unspecified) | > 47 | inactive | inactive | inactive | inactive | inactive | inactive | inactive | inactive | inactive | 47 |  | 
13 | C=CC/N=C1\SCCCCN1N1C(=O)C2C(C1=O)C1(C(C)C)C=CC2(C)CC1 (stereo unspecified) | > 58 | inactive | inactive | inactive | inactive | inactive | inactive | inactive | inactive | inactive | 58 |  | 
14 | CC(C)C12C=CC(C)(CC1)C1C(=O)N(N3CCCCS/C3=N\c3ccc(F)cc3)C(=O)C12 (stereo unspecified) | > 86 | inactive | inactive | inactive | inactive | inactive | inactive | inactive | inactive | inactive | 86 |  | 
15 | O=C1Nc2ccc(Cl)cc2[C@@](C#CC2CC2)(C(F)(F)F)O1 [EFAVIRENZ] |  |  |  |  |  |  |  |  |  |  | 35 |  | 
16 | CC1=CC2C(C(C)C)CC1C1C(=O)N(NC(=S)Nc3ccc(C)cc3)C(=O)C21 (stereo unspecified) |  | inactive | inactive | inactive | inactive | inactive | inactive | inactive | inactive | inactive |  |  | 
17 | CC(C)C12C=CC(C)(CC1)C1C(=O)N(NC(=S)Nc3ccc(Cl)cc3)C(=O)C12 (stereo unspecified) |  | inactive | inactive | inactive | inactive | inactive | inactive | inactive | inactive | inactive |  |  | 
18 | Cc1ccc(NC(=S)NN2C(=O)C3C(C2=O)C2(C(C)C)C=CC3(C)CC2)cc1 (stereo unspecified) |  | inactive | inactive | inactive | inactive | inactive | inactive | inactive | inactive | inactive |  |  | 
